Experimental data published in ChEMBL document CHEMBL1124846, “Synthesis, antiproliferative, and antiviral activity of certain 4-substituted and 4,5-disubstituted 7-[(1,3-dihydroxy-2-propoxy)methyl]pyrrolo[2,3-d]pyrimidines” (J Med Chem, 1990).

Experiments:
[1] = tested on: Mus musculus; assay: Compound was evaluated for mean day of death at 1.9 mg/kg at 6 h; assay type: functional
Procedure, shortened: (§1)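 Three-week-old female Swiss Webster mice inoculated ip with 2×10^5 PFU MCMV Smith strain. Groups of 15 dosed ip twice daily for 5 days, starting 6, 24 or 48 h post-inoculation. Held 21 days with daily mortality checks. Final mortality and mean day of death (dying animals) computed. Mortality versus placebo by Fisher Exact Test, MDD by Mann–Whitney U-rank test.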

[2] = tested on: Mus musculus; assay: Compound was evaluated for 15 mice treated ip twice daily for 5 days at a dose of 16.7 mg/kg at 24 hr followed (MCMV) virus inoculation; assay type: functional; conditions: route intraperitoneal; procedure, shortened: as §1
[3] = tested on: Mus musculus; assay: Compound was evaluated for percent mortality of mice inoculated with murine cytomegalovirus at a concentration of 50 mg/kg; drug toxicity control; assay type: functional
Procedure, shortened: (§2)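 Three-week-old female Swiss Webster mice infected ip with 2×10^5 PFU MCMV Smith strain; groups of 15 given drug ip twice daily for 5 days, starting 6, 24 or 48 h after inoculation. Toxicity controls received drug without virus. Mortality followed daily for 21 days; final mortality compared with placebo by Fisher Exact Test.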

[4] = Cytotoxicity of AD169 strain of HCMV in human foreskin fibroblasts cells; assay type: functional, cell-based; conditions: Fibroblast
[5] = tested on: Mus musculus; assay: Compound was evaluated for percent mortality of mice inoculated with murine cytomegalovirus at a concentration of 1.9 mg/kg at 6 h; assay type: organism-based; set-up: dose 1.9 mg/kg; conditions: in vivo; procedure, shortened: as §1
[6] = Compound was evaluated for cytotoxic activity against BSC cells; assay type: functional, cell-based; conditions: Cercopithecidae
Procedure, shortened: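 Visual cytotoxicity in uninfected areas of plaque-reduction cultures. HFF cells grown in MEM(E) + 10% FBS for HCMV (Towne) assays; BSC-1 cells for HSV-1 (S-148) assays. Drug in overlay medium. Cytopathology scored 0 to 4+ at 35- and 60-fold magnification on the staining day.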

[7] = tested on: Mus musculus; assay: Compound was evaluated for 15 mice treated ip twice daily for 5 days at a dose of 1.9 mg/kg at 48 hr followed (MCMV) virus inoculation; assay type: functional; conditions: route intraperitoneal; procedure, shortened: as §1
[8] = tested on: Mus musculus; assay: Compound was evaluated for mean day of death at 5.6 mg/kg at 6 h; assay type: functional; procedure, shortened: as §1
[9] = tested on: Mus musculus; assay: Compound was evaluated for 15 mice treated ip twice daily for 5 days at a dose of 5.6 mg/kg at 48 hr followed (MCMV) virus inoculation; assay type: functional; conditions: route intraperitoneal; procedure, shortened: as §1
[10] = tested on: Human alphaherpesvirus 1; assay: Inhibition of herpes simplex virus (HSV-1) in yield reduction assay; assay type: functional, organism-based
[11] = Inhibition of herpes simplex virus type 1(HSV-1) in monkey kidney cell was determined by plaque assay; assay type: functional, cell-based; conditions: Cercopithecidae
Procedure, shortened: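 HSV-1 S-148 strain plaque reduction in BSC-1 monkey kidney monolayers, with about 100 PFU inoculum and compound dissolved in the overlay medium. IC50 came from linear regression of percent inhibition against log concentration, with a positive control in each set.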

[12] = tested on: Mus musculus; assay: Compound was evaluated for 15 mice treated ip twice daily for 5 days at a dose of 50 mg/kg at 48 hr followed (MCMV) virus inoculation; assay type: functional; conditions: route intraperitoneal; procedure, shortened: as §1
[13] = species: Homo sapiens; assay: Inhibition of human cytomegalo virus (HCMV) in human foreskin fibroblasts cell lines was determined by plaque assay; assay type: functional, organism-based; conditions: Fibroblast
Procedure, shortened: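 HCMV Towne strain (plaque-purified P0) plaque reduction in HFF monolayers in MEM(E) with 10% FBS. Inoculum held about 50 PFU, with compound dissolved in the overlay medium. IC50 came from linear regression of percent inhibition against log concentration, with ganciclovir or acyclovir positive controls in every set; two to five experiments.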

[14] = Cytotoxicity of HCMV in human foreskin fibroblasts cells; assay type: functional, cell-based; conditions: Fibroblast
Procedure, shortened: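 Visual cytotoxicity was scored in uninfected cells of the same host monolayers used for the plaque assays, on a 0 to 4+ scale at 35- and 60-fold magnification, at the time plaques were counted.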

[15] = tested on: L1210; assay: In vitro inhibition of L1210 cell growth to half of the control rate; assay type: functional, cell-based; conditions: Mus musculus
Procedure, shortened: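 Murine L1210 leukemia cells in static suspension culture in Fischer's medium with compound for 4 days. Growth rate is the ratio of control to treated population doubling time; where the rate changed, the final rate was used. IC50 is the concentration giving 50% of control growth rate; single-concentration value at 100 μM.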

[16] = tested on: Mus musculus; assay: Compound was evaluated for percent mortality of mice inoculated with murine cytomegalovirus at a concentration of 5.6 mg/kg; drug toxicity control; assay type: functional; procedure, shortened: as §2
[17] = tested on: Mus musculus; assay: Compound was evaluated for 15 mice treated ip twice daily for 5 days at a dose of 1.9 mg/kg at 6 hr followed (MCMV) virus inoculation; assay type: functional; conditions: route intraperitoneal; procedure, shortened: as §1
[18] = tested on: Mus musculus; assay: Compound was evaluated for mean day of death at 50 mg/kg at 48 h; assay type: functional; procedure, shortened: as §1
[19] = tested on: Neoplastic cell line; assay: Compound was evaluated for cytotoxic activity against KB cells.; assay type: functional, cell-based; conditions: Homo sapiens
Procedure, shortened: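 KB cells grown in MEM(H) + 5% FBS. Compound effects measured on radiolabelled precursor incorporation into DNA, RNA and protein. IC50s from linear regression of percent inhibition vs log concentration. The three IC50s were averaged, with 2–5 experiments averaged. Runs rejected if the acyclovir/ganciclovir control deviated >1.5 SD from its mean.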

[20] = tested on: Mus musculus; assay: Compound was evaluated for 15 mice treated ip twice daily for 5 days at a dose of 50 mg/kg at 6 hr followed (MCMV) virus inoculation; assay type: functional; conditions: route intraperitoneal; procedure, shortened: as §1
[21] = tested on: Mus musculus; assay: Compound was evaluated for percent mortality of mice inoculated with murine cytomegalovirus at a concentration of 50 mg/kg at 6 h; assay type: ADME, organism-based; set-up: dose 50 mg/kg; conditions: in vivo; procedure, shortened: as §2
[22] = tested on: Mus musculus; assay: Compound was evaluated for 15 mice treated ip twice daily for 5 days at a dose of 16.7 mg/kg at 48 hr followed (MCMV) virus inoculation; assay type: functional; conditions: route intraperitoneal; procedure, shortened: as §1
[23] = tested on: Mus musculus; assay: Compound was evaluated for mean day of death at 5.6 mg/kg at 48 h; assay type: functional; procedure, shortened: as §1
[24] = tested on: Mus musculus; assay: Compound was evaluated for 15 mice treated ip twice daily for 5 days at a dose of 1.9 mg/kg at 24 hr followed (MCMV) virus inoculation; assay type: functional; conditions: route intraperitoneal; procedure, shortened: as §1
[25] = Inhibition of herpes simplex virus (HSV-2) in human foreskin fibroblasts cell lines was determined by plaque assay; conditions: Fibroblast
[26] = tested on: Mus musculus; assay: Compound was evaluated for percent mortality of mice inoculated with murine cytomegalovirus at a concentration of 5.6 mg/kg at 6 h; assay type: ADME, organism-based; set-up: dose 5.6 mg/kg; conditions: in vivo; procedure, shortened: as §2
[27] = Compound was evaluated for percent mortality of mice inoculated with murine cytomegalovirus at a concentration of 16.7 mg/kg; drug toxicity control; assay type: organism-based; set-up: dose 16.7 mg/kg; conditions: mouse, in vivo
Procedure, shortened: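 Drug toxicity control: uninfected three-week-old female Swiss Webster mice, groups of 15, dosed ip twice daily for 5 days. Held 21 days with daily mortality checks. Final mortality and mean day of death for animals that died were calculated.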

[28] = tested on: Mus musculus; assay: Compound was evaluated for 15 mice treated ip twice daily for 5 days at a dose of 16.7 mg/kg followed (MCMV) virus inoculation; assay type: functional; conditions: route intraperitoneal
[29] = tested on: Mus musculus; assay: Compound was evaluated for mean day of death at 16.7 mg/kg at 48 h; assay type: functional; procedure, shortened: as §1
[30] = tested on: Mus musculus; assay: Compound was evaluated for percent mortality of mice inoculated with murine cytomegalovirus at a concentration of 1.9 mg/kg at 48 h; assay type: organism-based; set-up: dose 1.9 mg/kg; conditions: in vivo; procedure, shortened: as §1

Nc1ncnc2c1c(Br)cn2COC(CO)CO
MDD [1]: 6.2 | Activity [2]: 12 | mortality at 50 mg/kg [3]: 0% | IC50 [4]: > 158 µM | Mortality [5]: 33% | IC50 [6]: > 100 µM | Activity [7]: 10 | MDD [8]: 8 | Activity [9]: 6 | IC90 [10]: 17 µM | IC50 [11]: 2 µM | Activity [12]: 13 | IC50 [13]: 1.6 µM | IC50 [14]: > 100 µM | IC50 [15]: 0.71 µM | mortality at 5.6 mg/kg [16]: 0% | Activity [17]: 5 | MDD [18]: 7.5 | IC50 [19]: > 100 µM | Activity [20]: 9 | Mortality [21]: 60% | Activity [22]: 13 | MDD [23]: 5.5 | Activity [24]: 9 | IC50 [25]: 0.3 µM | Mortality [26]: 7% | Mortality [27]: 7% | Activity [28]: 1 | MDD [29]: 8.4 | Mortality [30]: 67%
